The source made the active and inactive calls. The calls are words filed in the database; no cut-off is given here.
Key:
[1] = Cytotoxicity against rat PC12 cells assessed as cell survival at 100 uM after 24 hrs by MTT assay relative to control; format: toxicity, PC-12; conditions: read-out: Survival
[2] = Cytotoxicity against rat PC12 cells assessed as cell survival at 20 uM after 72 hrs by MTT assay relative to control; format: toxicity, PC-12; conditions: read-out: Survival
[3] = tested on: PC-12; assay: Neuroprotective activity against 6-OHDA-induced toxicity in rat PC12 cells assessed as increase in cell survival preincubated for 24 hrs followed by 6-OHDA addition measured after 24 hrs by MTT assay; format: functional, cell-based
How it was run: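 PC12 cells in RPMI-1640 with 10% FBS were seeded at 5×10^3 cells/well. After 24 h, compounds at 20 μM were added for 24 h at 37 °C, followed by 6-OHDA (40 μM) or rotenone (1 μM) for 24 h. Viability by MTT (570 nm, reference 630 nm), expressed as percent of untreated control. […] Mean ± SEM.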

[4] = tested on: PC-12; assay: Neuroprotective activity against 6-OHDA-induced apoptosis in rat PC12 cells assessed as early apoptotic cells at 5 uM after 24 hrs by 7-AAD/annexin V APC staining-based flow cytometric method (reference value: 42.1%); format: functional
[5] = tested on: PC-12; assay: Neuroprotective activity against 6-OHDA-induced apoptosis in rat PC12 cells assessed as late apoptotic cells at 5 uM after 24 hrs by 7-AAD/annexin V APC staining-based flow cytometric method (reference value: 4.4%); format: functional
[6] = tested on: PC-12; assay: Neuroprotective activity against 6-OHDA-induced apoptosis in rat PC12 cells assessed as necrotic cells at 5 uM after 24 hrs by 7-AAD/annexin V APC staining-based flow cytometric method (reference value: 0.6%); format: functional
[7] = tested on: PC-12; assay: Neuroprotective activity against 6-OHDA-induced apoptosis in rat PC12 cells assessed as late apoptotic cells at 10 uM after 24 hrs by 7-AAD/annexin V APC staining-based flow cytometric method (reference value: 4.4%); format: functional
[8] = tested on: PC-12; assay: Neuroprotective activity against 6-OHDA-induced apoptosis in rat PC12 cells assessed as necrotic cells at 10 uM after 24 hrs by 7-AAD/annexin V APC staining-based flow cytometric method (reference value: 0.6%); format: functional
[9] = tested on: PC-12; assay: Neuroprotective activity against 6-OHDA-induced apoptosis in rat PC12 cells assessed as late apoptotic cells at 20 uM after 24 hrs by 7-AAD/annexin V APC staining-based flow cytometric method (reference value: 4.4%); format: functional
[10] = tested on: PC-12; assay: Neuroprotective activity against 6-OHDA-induced apoptosis in rat PC12 cells assessed as viable cells at 20 uM after 24 hrs by 7-AAD/annexin V APC staining-based flow cytometric method (reference value: […]); format: functional; conditions: PC-12, 24 h, read-out: Activity
[11] = tested on: PC-12; assay: Neuroprotective activity against 6-OHDA-induced apoptosis in rat PC12 cells assessed as necrotic cells at 40 uM after 24 hrs by 7-AAD/annexin V APC staining-based flow cytometric method (reference value: 0.6%); format: functional
[12] = tested on: PC-12; assay: Neuroprotective activity against rotenone-induced apoptosis in rat PC12 cells assessed as necrotic cells at 5 uM after 24 hrs by 7-AAD/annexin V APC staining-based flow cytometric method (reference value: 48.6%); format: functional
[13] = tested on: PC-12; assay: Neuroprotective activity against rotenone-induced apoptosis in rat PC12 cells assessed as viable cells at 5 uM after 24 hrs by 7-AAD/annexin V APC staining-based flow cytometric method (reference value: 39.3%); format: functional; conditions: PC-12, 24 h, read-out: Activity
[14] = tested on: PC-12; assay: Neuroprotective activity against rotenone-induced apoptosis in rat PC12 cells assessed as viable cells at 10 uM after 24 hrs by 7-AAD/annexin V APC staining-based flow cytometric method (reference value: 39.3%); format: functional; conditions: PC-12, 24 h, read-out: Activity
[15] = tested on: PC-12; assay: Neuroprotective activity against rotenone-induced apoptosis in rat PC12 cells assessed as early apoptotic cells at 20 uM after 24 hrs by 7-AAD/annexin V APC staining-based flow cytometric method (reference value: 2.2%); format: functional
[16] = tested on: PC-12; assay: Neuroprotective activity against rotenone-induced apoptosis in rat PC12 cells assessed as necrotic cells at 20 uM after 24 hrs by 7-AAD/annexin V APC staining-based flow cytometric method (reference value: 48.6%); format: functional
[17] = tested on: PC-12; assay: Neuroprotective activity against rotenone-induced apoptosis in rat PC12 cells assessed as viable cells at 20 uM after 24 hrs by 7-AAD/annexin V APC staining-based flow cytometric method (reference value: 39.3%); format: functional; conditions: PC-12, 24 h, read-out: Activity
[18] = tested on: PC-12; assay: Neuroprotective activity against rotenone-induced apoptosis in rat PC12 cells assessed as early apoptotic cells at 40 uM after 24 hrs by 7-AAD/annexin V APC staining-based flow cytometric method (reference value: 2.2%); format: functional
[19] = tested on: PC-12; assay: Neuroprotective activity against rotenone-induced toxicity in rat PC12 cells assessed as increase in cell viability after 24 hrs by phase-contrast microscopic method; format: functional, cell-based
How it was run: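 PC12 cells were exposed to 5-40 μM test compound together with 40 μM 6-OHDA or 1 μM rotenone for 24 h. Viability was judged from phase-contrast images against untreated controls.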

[20] = tested on: PC-12; assay: Neuroprotective activity against 6-OHDA-induced apoptosis in rat PC12 cells assessed as decrease in nuclear condensation at 20 uM after 24 hrs by Hoechst 33258 staining-based fluorescent inverted microscopic method; format: functional, cell-based
How it was run: (§1)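 PC12 cells exposed to 6-OHDA or rotenone with test treatment were stained with Hoechst 33258 for 30 min, mounted on glass slides under cover slips, and examined by fluorescent inverted microscopy.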

[21] = tested on: PC-12; assay: Neuroprotective activity against 6-OHDA-induced apoptosis in rat PC12 cells assessed as decrease in nuclear fragmentation at 20 uM after 24 hrs by Hoechst 33258 staining-based fluorescent inverted microscopic method; format: functional, cell-based; how it was run: as §1
[22] = tested on: PC-12; assay: Neuroprotective activity against rotenone-induced apoptosis in rat PC12 cells assessed as decrease in nuclear condensation at 20 uM after 24 hrs by Hoechst 33258 staining-based fluorescent inverted microscopic method; format: functional, cell-based; how it was run: as §1
[23] = tested on: PC-12; assay: Neuroprotective activity against rotenone-induced apoptosis in rat PC12 cells assessed as decrease in nuclear fragmentation at 20 uM after 24 hrs by Hoechst 33258 staining-based fluorescent inverted microscopic method; format: functional, cell-based; how it was run: as §1
[24] = tested on: Mus musculus; assay: Acute toxicity in Kunming mouse assessed as abnormal changes in water consumption at 2000 mg/kg measured for 14 days; format: organism-based; conditions: in vivo, 336 h
How it was run: (§2)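 Kunming mice (20 ± 2 g), 10 per group, vehicle control group; fasted overnight, single oral dose in 0.5% CMC-Na suspension. Observed continuously for 4 h, intermittently to 24 h, then occasionally to day 14 for behaviour, mortality, food and water intake and body weight; sacrificed under ether on day 14.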

[25] = tested on: Mus musculus; assay: Acute toxicity in Kunming mouse assessed as reduction in body weight at 2000 mg/kg measured for 14 days; format: organism-based; conditions: in vivo, 336 h; how it was run: as §2

## O=C1CCOc2cc(OCc3ccc(F)cc3)ccc21
[1]
  viability at 24 h, 100 µM: 93.1%
[2]
  viability at 72 h, 20 µM: 94.5%
[3]
  Activity: Dose-dependent effect
[4]
  Activity: 25.1%
[5]
  Activity: 1.8%
[6]
  Activity: 3.8%
[7]
  Activity: 3.3%
[8]
  Activity: 4%
[9]
  Activity: 0.3%
[10]
  viability at 20 µM: 87.8%
[11]
  Activity: 1.9%
[12]
  Activity: 33.2%
[13]
  viability at 5 µM: 54.2%
[14]
  viability at 10 µM: 48%
[15]
  Activity: 2.5%
[16]
  Activity: 30.2%
[17]
  viability at 20 µM: 57.8%
[18]
  Activity: 2.9%
[19]
  Activity: Dose-dependent effect
[20]
  Activity: Active
[21]
  Activity: Active
[22]
  Activity: Active
[23]
  Activity: Active
[24]
  Activity: Non-Toxic
[25]
  Activity: Non-Toxic

— ChEMBL document CHEMBL3862011, “Neuroprotective effects of benzyloxy substituted small molecule monoamine oxidase B inhibitors in Parkinson's disease” (Bioorg Med Chem, 2016)
